Test results: ChEMBL document CHEMBL1144895, “Synthesis and anticonvulsant activity of novel bicyclic acidic amino acids” (J Med Chem, 2003)

Columns and labels:
[1] = system: Mus musculus; assay: In vivo anticonvulsant activity determined as icv dose that blocked tonic seizures induced by audiogenic stimuli in DBA/2 mice after pretreatment with D-serine; type: functional; settings: central
[2] = system: Mus musculus; assay: In vivo anticonvulsant activity determined as icv dose that blocked NMDA-induced clonic seizures induced in DBA/2 mice; type: functional; settings: central
Outline: (§1)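 DBA/2 mice, n = 10 per group, were dosed with drug in DMSO buffered to pH 7.3–7.7, then given icv NMDA: 18.7 nmol/mouse for tonic extension or 1.9 nmol/mouse for clonic seizures. ED50 by Litchfield–Wilcoxon, 95% confidence limits.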

[3] = system: Mus musculus; assay: In vivo anticonvulsant activity determined as icv dose that blocked clonic seizures induced by audiogenic stimuli in DBA/2 mice after pretreatment with D-serine; type: functional; settings: central
[4] = system: Mus musculus; assay: In vivo anticonvulsant activity determined as icv dose that blocked tonic seizures induced in DBA/2 mice by audiogenic stimuli; type: functional; settings: central
Outline: (§2)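 Male DBA/2 mice (6–12 g, 22–26 days old) received icv drug or vehicle (10 μL, 1 mm anterior to bregma, 1 mm lateral, 3 mm depth) under light ether anaesthesia. Drug was dissolved in DMSO, pH 7.3–7.7 with phosphate buffer. 45 min later, 110 dB bell for 60 s; wild running, clonus, tonic extension scored.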

[5] = system: Mus musculus; assay: In vivo anticonvulsant activity determined as icv dose that blocked 3,5-DHPG induced clonic seizures induced in DBA/2 mice; type: functional; settings: central
[6] = system: Mus musculus; assay: In vivo anticonvulsant activity determined as icv dose that blocked clonic seizures induced in DBA/2 mice by audiogenic stimuli; type: functional; settings: central; outline: as §2
[7] = system: Mus musculus; assay: In vivo anticonvulsant activity determined as icv dose that blocked NMDA-induced tonic seizures induced in DBA/2 mice after ip administration; type: functional; outline: as §1
[8] = system: Mus musculus; assay: In vivo anticonvulsant activity determined as icv dose that blocked 3,5-DHPG induced tonic seizures induced in DBA/2 mice after; type: functional; settings: central
[9] = system: Mus musculus; assay: In vivo anticonvulsant activity determined as potency that blocked clonic seizures induced by audiogenic stimuli in DBA/2 mice after pretreatment with D-serine; type: functional
Outline: (§3)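 DBA/2 mice pretreated with D-serine (300 nmol/mouse, icv) 30 min […], then tested for audiogenic seizures (110 dB sound, clonic/tonic phases scored).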

[10] = system: Mus musculus; assay: In vivo anticonvulsant activity determined as potency that blocked NMDA-induced clonic seizures induced in DBA/2 mice; type: functional
[11] = system: Mus musculus; assay: In vivo anticonvulsant activity determined as potency that blocked tonic seizures induced by audiogenic stimuli in DBA/2 mice after pretreatment with D-serine; type: functional; outline: as §3
[12] = system: Mus musculus; assay: In vivo anticonvulsant activity determined as potency that blocked clonic seizures induced in DBA/2 mice by audiogenic stimuli; type: functional
[13] = system: Mus musculus; assay: In vivo anticonvulsant activity determined as potency that blocked NMDA-induced tonic seizures induced in DBA/2 mice; type: functional
[14] = system: Mus musculus; assay: In vivo anticonvulsant activity determined as potency that blocked tonic seizures induced in DBA/2 mice by audiogenic stimuli; type: functional
[15] = species: Rattus norvegicus; assay: Agonist activity tested in rat cortical slice model; type: functional
Outline: (§4)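 Rat cortical slice model; compounds tested up to 1000 μM both as agonists and as antagonists. Antagonism measured against responses to NMDA (10 μM), AMPA (5 μM) or KA (5 μM), agonist applied for a further 90 s.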

[16] = target: T1, Metabotropic glutamate receptor 4 (Rattus norvegicus, UniProt P31423); assay: Activity tested at cloned rat Metabotropic glutamate receptor 4 expressed in Chinese Hamster Ovary (CHO) cells; type: functional, cell-based
Outline: (§5)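 Cloned rat mGluR1α, mGluR2, mGluR4a or mGluR5a stably expressed in CHO cell lines; cells maintained and tested by a previously described procedure.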

[17] = target: Glutamate NMDA receptor; assay: In vitro binding affinity for rat cortical membrane N-methyl-D-aspartate glutamate receptor determined using [3H]CPP as radioligand
[18] = system: Mus musculus; assay: In vivo anticonvulsant activity determined as ip dose that blocked 3,5-DHPG induced clonic seizures induced in DBA/2 mice; type: functional
Outline: (§6)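 DBA/2 mice (n = 10 per group) given agent ip at 10–100 μmol/kg 15 min before icv DHPG (1.5 μmol); seizure-related activity observed for 90 min.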

[19] = system: Mus musculus; assay: In vivo anticonvulsant activity determined as ip dose that blocked NMDA-induced clonic seizures induced in DBA/2 mice; type: functional
[20] = system: Mus musculus; assay: In vivo anticonvulsant activity determined as ip dose that blocked 3,5-DHPG induced tonic seizures induced in DBA/2 mice after; type: functional; outline: as §6
[21] = system: Mus musculus; assay: In vivo anticonvulsant activity determined as ip dose that blocked clonic seizures induced in DBA/2 mice by audiogenic stimuli; type: functional
Outline: (§7)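 Male DBA/2 mice (6–12 g, 22–26 days old) given drug or vehicle ip (DMSO, pH 7.3–7.7 with phosphate buffer). After 45 min, a 110 dB sound for 60 s or until clonus; seizures scored (wild running, clonic, tonic, respiratory arrest).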

[22] = species: Rattus norvegicus; assay: Antagonist activity against responses induced by 10 uM NMDA tested in rat cortical slice model; type: functional
Outline: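 Rat cortical slices; antagonism of responses induced by 10 μM NMDA, agonist applied for a further 90 s; IC50 derived.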

[23] = target: Metabotropic glutamate receptor 1 (Rattus norvegicus, UniProt P23385); assay: Inhibitory constant against cloned rat Metabotropic glutamate receptor 1 expressed in Chinese Hamster Ovary (CHO) cells; type: cell-based; outline: as §5
[24] = system: Mus musculus; assay: In vivo anticonvulsant activity determined as ip dose that blocked tonic seizures induced in DBA/2 mice by audiogenic stimuli; type: functional; outline: as §7
[25] = target: T2, Glutamate receptor ionotropic, AMPA (Rattus norvegicus, UniProt P19490+P19491+P19492+P19493); assay: In vitro binding affinity for rat cortical membrane Ionotropic glutamate receptor AMPA determined using [3H]AMPA as radioligand
[26] = target: T3, Metabotropic glutamate receptor 5 (Rattus norvegicus, UniProt P31424); assay: Inhibitory constant against cloned rat Metabotropic glutamate receptor 5 expressed in Chinese Hamster Ovary (CHO) cells; type: cell-based; outline: as §5
[27] = target: T1, Metabotropic glutamate receptor 4; assay: Inhibitory constant against cloned rat Metabotropic glutamate receptor 4 expressed in Chinese Hamster Ovary (CHO) cells; type: cell-based; outline: as §5
[28] = target: Metabotropic glutamate receptor 2 (Rattus norvegicus) (UniProt P31421); assay: Activity tested at cloned rat mGluR2 receptor expressed in Chinese Hamster Ovary (CHO) cells at 1 mM concentration; type: functional, cell-based
Outline: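 Cloned rat mGluR2 in CHO cells; test compound at 1 mM, also checked for inhibition of the response to 30 μM Glu.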

[29] = species: Rattus norvegicus; assay: Percent inhibition of the response induced by 5 uM of AMPA at a concentration of 1 mM in rat; type: functional
[30] = system: Mus musculus; assay: In vivo anticonvulsant activity determined as ip dose that blocked tonic seizures induced by audiogenic stimuli in DBA/2 mice after pretreatment with D-serine; type: functional; outline: as §3
[31] = system: Mus musculus; assay: In vivo anticonvulsant activity determined as ip dose that blocked NMDA-induced tonic seizures induced in DBA/2 mice after ip administration; type: functional
[32] = target: Glutamate receptor ionotropic, kainate; assay: In vitro binding affinity for rat cortical membrane KA receptor determined using [3H]KA as radioligand
[33] = system: Mus musculus; assay: In vivo anticonvulsant activity determined as ip dose that blocked clonic seizures induced by audiogenic stimuli in DBA/2 mice after pretreatment with D-serine; type: functional; outline: as §3
[34] = target: T3, Metabotropic glutamate receptor 5; assay: Activity tested at cloned rat Metabotropic glutamate receptor 5 expressed in Chinese Hamster Ovary (CHO) cells; type: functional, cell-based
Outline: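 Rat mGluR5a splice variant expressed in a CHO cell line. Compounds were tested for agonist and antagonist action at this receptor.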

[35] = target: Metabotropic glutamate receptor 2 (Rattus norvegicus, UniProt P31421); assay: Activity tested at cloned rat mGluR2 receptor expressed in Chinese Hamster Ovary (CHO) cells; type: functional, cell-based
Outline: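 Rat mGluR2 stably expressed in CHO cells, with cells maintained and tested as described in an earlier report. Agonism was assessed directly. Antagonism was assessed against a response to 30 μM Glu, with test compound at 1 mM.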

[36] = target: T2, Glutamate receptor ionotropic, AMPA; assay: Binding affinity of compound was determined against Ionotropic glutamate receptor AMPA receptor, using radioligand [3H]- AMPA; type: protein-complex assay
[37] = species: Rattus norvegicus; assay: Antagonist activity tested in rat cortical slice model; type: functional; outline: as §4
[38] = system: Mus musculus; assay: In vivo anticonvulsant activity determined as ip dose that blocked NMDA-induced tonic seizures induced in DBA/2 mice; type: functional
[39] = system: Mus musculus; assay: In vivo anticonvulsant activity determined as ip dose that blocked 3,5-DHPG induced tonic seizures induced in DBA/2 mice; type: functional; outline: as §6

T1 sequence (P31423 whole entry): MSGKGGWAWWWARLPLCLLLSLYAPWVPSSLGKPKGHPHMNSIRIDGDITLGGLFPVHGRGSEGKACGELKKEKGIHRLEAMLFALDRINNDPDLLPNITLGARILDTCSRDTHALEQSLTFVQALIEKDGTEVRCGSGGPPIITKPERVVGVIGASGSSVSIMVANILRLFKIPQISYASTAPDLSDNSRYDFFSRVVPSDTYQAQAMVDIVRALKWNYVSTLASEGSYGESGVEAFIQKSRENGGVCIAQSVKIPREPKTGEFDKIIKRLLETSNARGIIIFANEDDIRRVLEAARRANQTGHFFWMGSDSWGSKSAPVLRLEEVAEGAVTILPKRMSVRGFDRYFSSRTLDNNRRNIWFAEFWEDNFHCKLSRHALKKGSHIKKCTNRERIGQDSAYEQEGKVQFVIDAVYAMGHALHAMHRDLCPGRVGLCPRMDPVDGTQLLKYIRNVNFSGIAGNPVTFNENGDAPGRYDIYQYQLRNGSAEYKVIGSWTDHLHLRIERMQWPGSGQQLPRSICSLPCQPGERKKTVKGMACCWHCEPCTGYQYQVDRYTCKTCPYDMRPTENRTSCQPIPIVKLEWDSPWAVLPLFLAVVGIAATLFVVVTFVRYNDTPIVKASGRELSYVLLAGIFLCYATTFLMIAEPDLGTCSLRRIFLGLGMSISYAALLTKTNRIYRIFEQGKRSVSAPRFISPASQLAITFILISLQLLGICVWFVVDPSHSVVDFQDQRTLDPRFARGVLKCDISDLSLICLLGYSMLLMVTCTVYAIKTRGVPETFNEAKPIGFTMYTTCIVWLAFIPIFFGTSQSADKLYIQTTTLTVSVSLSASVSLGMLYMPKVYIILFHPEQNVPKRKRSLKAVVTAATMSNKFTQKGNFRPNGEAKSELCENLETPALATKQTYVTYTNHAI
T3 sequence (P31424 whole entry): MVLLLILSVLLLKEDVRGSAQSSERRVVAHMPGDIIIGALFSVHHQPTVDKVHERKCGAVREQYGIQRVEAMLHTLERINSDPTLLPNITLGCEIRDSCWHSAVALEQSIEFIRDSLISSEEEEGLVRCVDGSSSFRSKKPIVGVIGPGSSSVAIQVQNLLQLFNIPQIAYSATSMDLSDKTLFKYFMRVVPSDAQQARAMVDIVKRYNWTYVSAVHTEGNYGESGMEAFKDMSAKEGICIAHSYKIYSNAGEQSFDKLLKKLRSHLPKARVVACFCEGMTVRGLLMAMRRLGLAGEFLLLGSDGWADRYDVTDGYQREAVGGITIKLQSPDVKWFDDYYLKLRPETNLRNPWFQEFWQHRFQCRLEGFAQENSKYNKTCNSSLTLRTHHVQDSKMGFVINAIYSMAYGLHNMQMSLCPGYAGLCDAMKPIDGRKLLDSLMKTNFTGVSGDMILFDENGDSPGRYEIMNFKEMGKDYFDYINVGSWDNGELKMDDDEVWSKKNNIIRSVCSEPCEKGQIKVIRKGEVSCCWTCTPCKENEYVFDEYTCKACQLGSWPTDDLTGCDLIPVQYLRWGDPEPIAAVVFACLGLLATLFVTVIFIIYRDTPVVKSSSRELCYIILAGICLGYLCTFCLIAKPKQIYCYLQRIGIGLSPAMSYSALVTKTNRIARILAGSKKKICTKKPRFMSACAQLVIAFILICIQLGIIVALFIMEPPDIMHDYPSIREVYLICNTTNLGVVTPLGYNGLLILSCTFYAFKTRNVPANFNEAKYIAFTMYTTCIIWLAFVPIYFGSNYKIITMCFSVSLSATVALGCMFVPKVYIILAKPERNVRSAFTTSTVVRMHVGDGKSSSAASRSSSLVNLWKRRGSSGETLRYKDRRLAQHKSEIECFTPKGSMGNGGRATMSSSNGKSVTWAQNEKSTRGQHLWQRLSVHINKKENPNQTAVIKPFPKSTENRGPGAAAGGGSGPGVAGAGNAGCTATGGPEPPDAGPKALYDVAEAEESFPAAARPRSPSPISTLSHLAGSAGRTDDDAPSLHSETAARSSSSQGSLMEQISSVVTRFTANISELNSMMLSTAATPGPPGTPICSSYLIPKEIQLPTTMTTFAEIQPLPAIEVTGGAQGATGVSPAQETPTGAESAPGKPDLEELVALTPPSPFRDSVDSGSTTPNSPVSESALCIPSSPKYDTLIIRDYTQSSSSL
Sequence of Metabotropic glutamate receptor 1 (P23385 whole entry): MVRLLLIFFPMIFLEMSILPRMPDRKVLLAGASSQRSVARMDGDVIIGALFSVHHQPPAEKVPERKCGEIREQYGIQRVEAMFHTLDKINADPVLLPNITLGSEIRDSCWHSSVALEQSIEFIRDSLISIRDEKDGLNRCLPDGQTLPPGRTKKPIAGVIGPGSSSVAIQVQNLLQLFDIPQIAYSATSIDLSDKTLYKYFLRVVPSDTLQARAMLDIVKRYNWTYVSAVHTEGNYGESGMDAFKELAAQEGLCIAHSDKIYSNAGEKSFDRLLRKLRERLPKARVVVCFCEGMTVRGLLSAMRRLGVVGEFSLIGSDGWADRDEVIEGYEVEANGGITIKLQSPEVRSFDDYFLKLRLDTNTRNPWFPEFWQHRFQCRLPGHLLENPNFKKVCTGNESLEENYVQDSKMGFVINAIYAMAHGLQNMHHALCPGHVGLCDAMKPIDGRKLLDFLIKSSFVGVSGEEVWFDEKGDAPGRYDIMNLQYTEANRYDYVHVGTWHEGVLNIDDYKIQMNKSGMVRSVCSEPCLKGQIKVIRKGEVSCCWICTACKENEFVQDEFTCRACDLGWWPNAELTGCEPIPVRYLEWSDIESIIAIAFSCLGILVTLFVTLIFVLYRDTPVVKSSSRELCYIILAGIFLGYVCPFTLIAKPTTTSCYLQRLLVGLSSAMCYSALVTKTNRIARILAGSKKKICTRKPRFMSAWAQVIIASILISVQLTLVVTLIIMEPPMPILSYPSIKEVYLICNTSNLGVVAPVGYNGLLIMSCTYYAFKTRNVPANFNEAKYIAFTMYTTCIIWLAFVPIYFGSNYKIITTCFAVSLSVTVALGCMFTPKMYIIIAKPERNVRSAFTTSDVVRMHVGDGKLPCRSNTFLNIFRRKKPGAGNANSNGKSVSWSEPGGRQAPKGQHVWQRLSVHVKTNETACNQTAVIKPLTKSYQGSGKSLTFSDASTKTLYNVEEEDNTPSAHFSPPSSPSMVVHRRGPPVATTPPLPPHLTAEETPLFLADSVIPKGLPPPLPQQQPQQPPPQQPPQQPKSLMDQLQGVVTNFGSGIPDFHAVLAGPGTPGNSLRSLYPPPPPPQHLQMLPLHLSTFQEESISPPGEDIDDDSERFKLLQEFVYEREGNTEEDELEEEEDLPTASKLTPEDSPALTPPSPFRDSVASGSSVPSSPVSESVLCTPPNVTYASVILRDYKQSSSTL
Sequence of Metabotropic glutamate receptor 2 (P31421 whole entry): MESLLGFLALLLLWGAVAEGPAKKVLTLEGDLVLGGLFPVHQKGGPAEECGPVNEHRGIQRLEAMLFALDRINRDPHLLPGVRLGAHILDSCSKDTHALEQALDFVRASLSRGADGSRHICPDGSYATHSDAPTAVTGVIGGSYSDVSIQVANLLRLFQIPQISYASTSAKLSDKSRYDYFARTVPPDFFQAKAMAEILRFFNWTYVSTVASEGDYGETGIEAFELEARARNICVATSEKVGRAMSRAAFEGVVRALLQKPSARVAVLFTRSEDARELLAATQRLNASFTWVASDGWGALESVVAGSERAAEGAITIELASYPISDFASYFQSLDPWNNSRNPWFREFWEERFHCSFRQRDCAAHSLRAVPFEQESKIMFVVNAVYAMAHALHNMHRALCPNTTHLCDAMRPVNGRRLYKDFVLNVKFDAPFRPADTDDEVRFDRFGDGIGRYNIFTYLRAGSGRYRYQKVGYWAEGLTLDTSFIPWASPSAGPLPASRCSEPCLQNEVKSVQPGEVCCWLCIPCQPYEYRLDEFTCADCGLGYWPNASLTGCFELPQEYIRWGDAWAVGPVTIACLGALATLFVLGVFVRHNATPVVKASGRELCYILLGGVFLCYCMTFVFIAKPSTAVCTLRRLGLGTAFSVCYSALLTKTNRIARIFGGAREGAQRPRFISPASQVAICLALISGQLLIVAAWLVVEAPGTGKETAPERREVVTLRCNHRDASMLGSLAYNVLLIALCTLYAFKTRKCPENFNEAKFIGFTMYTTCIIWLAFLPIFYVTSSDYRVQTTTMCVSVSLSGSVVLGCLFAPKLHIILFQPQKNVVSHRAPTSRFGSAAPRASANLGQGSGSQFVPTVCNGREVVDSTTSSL
Sequence of Metabotropic glutamate receptor 2 (Rattus norvegicus) (P31421 19-872 limits assumed): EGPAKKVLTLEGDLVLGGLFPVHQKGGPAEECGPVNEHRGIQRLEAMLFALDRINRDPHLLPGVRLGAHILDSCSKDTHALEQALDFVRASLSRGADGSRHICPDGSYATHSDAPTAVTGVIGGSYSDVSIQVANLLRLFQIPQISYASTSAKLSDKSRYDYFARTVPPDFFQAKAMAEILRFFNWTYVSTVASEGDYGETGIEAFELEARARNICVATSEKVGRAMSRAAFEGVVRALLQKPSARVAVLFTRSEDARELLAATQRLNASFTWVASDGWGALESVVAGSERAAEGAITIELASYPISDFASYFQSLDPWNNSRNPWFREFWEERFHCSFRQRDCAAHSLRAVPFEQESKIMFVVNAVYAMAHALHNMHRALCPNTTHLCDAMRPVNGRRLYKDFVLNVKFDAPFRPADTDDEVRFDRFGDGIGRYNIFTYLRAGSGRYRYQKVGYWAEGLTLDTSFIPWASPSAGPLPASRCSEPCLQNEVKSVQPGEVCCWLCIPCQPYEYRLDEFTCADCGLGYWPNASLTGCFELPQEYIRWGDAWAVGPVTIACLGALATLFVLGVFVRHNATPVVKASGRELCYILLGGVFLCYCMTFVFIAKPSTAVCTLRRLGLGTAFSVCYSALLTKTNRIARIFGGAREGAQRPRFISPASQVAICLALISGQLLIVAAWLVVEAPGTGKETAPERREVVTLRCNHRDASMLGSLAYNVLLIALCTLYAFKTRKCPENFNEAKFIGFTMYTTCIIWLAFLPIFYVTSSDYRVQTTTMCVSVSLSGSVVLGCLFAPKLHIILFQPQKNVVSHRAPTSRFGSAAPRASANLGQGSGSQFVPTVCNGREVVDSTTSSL

CC(C)OC(=O)Nc1cccc(Cl)c1 [CHLORPROPHAM]
ED50 [1]: 2.8 µmol/kg | ED50 [2]: 41 µmol/kg | ED50 [3]: 5.2 µmol/kg | ED50 [4]: 2.6 µmol/kg | ED50 [5]: 8.7 µmol/kg | ED50 [6]: 5.6 µmol/kg | ED50 [7]: 22 µmol/kg | ED50 [8]: 6.9 µmol/kg

O=C1NC(=O)C(c2ccccc2)(c2ccccc2)N1 [PHENYTOIN]
ED50 [9]: 11 µmol/kg | ED50 [10]: 31 µmol/kg | ED50 [11]: 8.7 µmol/kg | ED50 [12]: 9.1 µmol/kg | ED50 [13]: 2.2 µmol/kg | ED50 [14]: 7.3 µmol/kg

N[C@@]1(C(=O)O)C[C@@H]2ON=C(C(=O)O)[C@@H]2C1 (racemic)
EC50 [15]: > 1000 µM | EC50 [16]: > 1000 µM | IC50 [17]: 0.49 µM | ED50 [18]: 70 µmol/kg | ED50 [19]: 54 µmol/kg | ED50 [20]: 45 µmol/kg | ED50 [21]: 28 µmol/kg | IC50 [22]: 14 µM | Ki [23]: 94 µM | ED50 [24]: 22 µmol/kg | IC50 [25]: > 100 µM | Ki [26]: 640 µM | Ki [27]: > 1000 µM | Activation [28]: 36% | Inhibition [29]: 32% | ED50 [30]: 27 µmol/kg | ED50 [31]: 39 µmol/kg | IC50 [32]: > 100 µM | ED50 [33]: 33 µmol/kg

N[C@@]1(C(=O)O)CC[C@@H](C(=O)O)C1 (racemic)
EC50 [34]: 23 µM | EC50 [16]: 800 µM | EC50 [35]: 2 µM

N[C@]1(C(=O)O)C[C@@H]2ON=C(C(=O)O)[C@@H]2C1 (racemic)
IC50 [36]: > 100 µM | IC50 [37]: > 1000 µM | EC50 [15]: > 1000 µM | EC50 [16]: > 1000 µM | IC50 [17]: > 100 µM | ED50 [21]: 42 µmol/kg | ED50 [38]: 91 µmol/kg | Ki [23]: 27 µM | ED50 [24]: 25 µmol/kg | Ki [26]: 440 µM | Ki [27]: > 1000 µM | ED50 [30]: 24 µmol/kg | IC50 [32]: > 100 µM | EC50 [35]: 16 µM | ED50 [39]: 84 µmol/kg | ED50 [33]: 41 µmol/kg

N[C@H](CCCP(=O)(O)O)C(=O)O
IC50 [17]: 0.88 µM

CCCC(CCC)C(=O)O [VALPROIC ACID]
ED50 [9]: 275 µmol/kg | ED50 [10]: 878 µmol/kg | ED50 [11]: 205 µmol/kg | ED50 [12]: 258 µmol/kg | ED50 [13]: 498 µmol/kg | ED50 [14]: 187 µmol/kg

NC(=O)OCC(COC(N)=O)c1ccccc1 [FELBAMATE]
ED50 [9]: 674 µmol/kg | ED50 [10]: 122 µmol/kg | ED50 [11]: 328 µmol/kg | ED50 [12]: 204 µmol/kg | ED50 [13]: 51 µmol/kg | ED50 [14]: 97 µmol/kg

O=C(O)[C@H]1CN(C/C=C/P(=O)(O)O)CCN1 [MIDAFOTEL]
IC50 [17]: 0.04 µM | ED50 [18]: 8.6 µmol/kg | ED50 [19]: 17 µmol/kg | ED50 [20]: 6.8 µmol/kg | ED50 [21]: 1.8 µmol/kg | ED50 [24]: 0.79 µmol/kg | ED50 [30]: 1.2 µmol/kg | ED50 [31]: 11 µmol/kg | ED50 [33]: 2.5 µmol/kg

N[C@@H](CCCP(=O)(O)O)C(=O)O
IC50 [17]: 29 µM

O=C(O)c1cc(O)c2c(Cl)cc(Cl)cc2n1
ED50 [1]: 8.5 µmol/kg | ED50 [2]: 26 µmol/kg | ED50 [3]: 12 µmol/kg | ED50 [4]: 2.2 µmol/kg | ED50 [5]: 14 µmol/kg | ED50 [6]: 2.4 µmol/kg | ED50 [7]: 22 µmol/kg | ED50 [8]: 11 µmol/kg
